Laboratory results as given in ChEMBL document CHEMBL1157032, “Synthesis and antimicrobial activity of novel pyrazolo[3,4-d]pyrimidin derivatives” (2010).
Converted amounts (≈) assume the structure as drawn. The source made the active and inactive calls. No cut-off for these calls is given here.

Tests used:
[1] = system: Aspergillus flavus; test: Antimicrobial activity against Aspergillus flavus MTCC 2501 at 30 ug/ml after 48 hrs by agar diffusion method; format: functional, organism-based
How it was run: (§1)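 Agar well diffusion on Sabouraud dextrose agar. Plates were spread with fungal spore suspension in sterile distilled water adjusted to 10⁶ cfu/mL. Compound dilutions in 1% DMSO went into 6 mm wells, with DMSO alone as control. Plates were incubated 48 h at 28 ± 0.2 °C, and the inhibition zone was read in mm.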

[2] = system: Staphylococcus aureus; test: Antimicrobial activity against Staphylococcus aureus MTCC 96 at 10 ug/ml after 24 hrs by agar diffusion method; format: functional
How it was run: (§2)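 Agar well diffusion on Mueller Hinton agar. Plates were seeded with bacterial suspension in sterile 0.85% saline at 10⁵ cfu/mL. Compound dilutions in 1% DMSO went into 6 mm wells, with DMSO alone as control. Plates were incubated 24 h at 37 ± 0.5 °C, and the zone of inhibition was measured in mm.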

[3] = system: Priestia megaterium; test: Antimicrobial activity against Bacillus megaterium MTCC 1684 at 10 ug/ml after 24 hrs by agar diffusion method; format: functional; how it was run: as §2
[4] = system: Trichoderma viride; test: Antimicrobial activity against Trichoderma viride MTCC 167 at 30 ug/ml after 48 hrs by agar diffusion method; format: functional, organism-based; how it was run: as §1
[5] = system: Candida albicans; test: Antimicrobial activity against Candida albicans MTCC 227 at 30 ug/ml after 48 hrs by agar diffusion method; format: functional, organism-based; how it was run: as §1
[6] = system: Pseudomonas aeruginosa; test: Antimicrobial activity against Pseudomonas aeruginosa MTCC 2488 at 10 ug/ml after 24 hrs by agar diffusion method; format: functional; how it was run: as §2
[7] = system: Aspergillus niger; test: Antimicrobial activity against Aspergillus niger MTCC 1781 at 30 ug/ml after 48 hrs by agar diffusion method; format: functional, organism-based; how it was run: as §1
[8] = system: Penicillium chrysogenum; test: Antimicrobial activity against Penicillium chrysogenum MTCC 1996 at 30 ug/ml after 48 hrs by agar diffusion method; format: functional, organism-based; how it was run: as §1
[9] = system: Serratia marcescens; test: Antimicrobial activity against Serratia marcescens MTCC 86 at 10 ug/ml after 24 hrs by agar diffusion method; format: functional; how it was run: as §2
[10] = system: Bacillus subtilis; test: Antimicrobial activity against Bacillus subtilis MTCC 1789 at 10 ug/ml after 24 hrs by agar diffusion method; format: functional; how it was run: as §2
[11] = system: Proteus vulgaris; test: Antimicrobial activity against Proteus vulgaris MTCC 1771 at 10 ug/ml after 24 hrs by agar diffusion method; format: functional; how it was run: as §2
[12] = system: Klebsiella pneumoniae; test: Antimicrobial activity against Klebsiella pneumoniae NCIM 2957 at 10 ug/ml after 24 hrs by agar diffusion method; format: functional; how it was run: as §2
[13] = system: Priestia megaterium; test: Antimicrobial activity against Bacillus megaterium MTCC 1684 after 24 hrs; format: functional; details: MTCC 1684, 24 h
How it was run: (§3)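 Agar well diffusion on Mueller Hinton agar seeded with 0.1 mL of a 10⁵ cfu/mL bacterial suspension in 0.85% sterile saline. 6 mm wells received 0.1 mL of each compound dilution in DMSO (1% DMSO; DMSO alone as control). Plates were incubated 24 h at 37 ± 0.5 °C. Read-out was zone of inhibition in mm. MIC was taken as the lowest concentration giving complete growth inhibition.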

[14] = system: Serratia marcescens; test: Antimicrobial activity against Serratia marcescens MTCC 86 after 24 hrs; format: functional; details: MTCC 86, 24 h; how it was run: as §3
[15] = system: Klebsiella pneumoniae; test: Antimicrobial activity against Klebsiella pneumoniae NCIM 2957 at MIC after 24 hrs by agar diffusion method; format: functional; how it was run: as §3
[16] = system: Trichoderma viride; test: Antimicrobial activity against Trichoderma viride MTCC 167 after 48 hrs; format: functional; details: MTCC 167, 48 h
How it was run: (§4)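 Fungal spore suspensions in sterile distilled water were adjusted to 10⁶ cfu/mL, and 0.1 mL was spread on Sabouraud dextrose agar. 6 mm wells were filled with 0.1 mL of compound dilution in DMSO (1% DMSO; DMSO-only control). Plates were incubated 48 h at 28 ± 0.2 °C, and inhibition zones were measured in mm. MIC was the lowest concentration completely inhibiting growth.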

[17] = system: Proteus vulgaris; test: Antimicrobial activity against Proteus vulgaris MTCC 1771 after 24 hrs; format: functional; details: MTCC 1771, 24 h; how it was run: as §3
[18] = system: Serratia marcescens; test: Antimicrobial activity against Serratia marcescens MTCC 86 at MIC after 24 hrs by agar diffusion method; format: functional; how it was run: as §3
[19] = system: Escherichia coli; test: Antimicrobial activity against Escherichia coli MTCC 1650 at MIC after 24 hrs by agar diffusion method; format: functional; how it was run: as §3
[20] = system: Aspergillus niger; test: Antimicrobial activity against Aspergillus niger MTCC 1781 after 48 hrs; format: functional; details: MTCC 1781, 48 h; how it was run: as §4
[21] = system: Bacillus subtilis; test: Antimicrobial activity against Bacillus subtilis MTCC 1789 at MIC after 24 hrs by agar diffusion method; format: functional; how it was run: as §3
[22] = system: Candida albicans; test: Antimicrobial activity against Candida albicans MTCC 227 at MIC after 48 hrs by agar diffusion method; format: functional; how it was run: as §4
[23] = system: Aspergillus flavus; test: Antimicrobial activity against Aspergillus flavus MTCC 2501 after 48 hrs; format: functional; details: MTCC 2501, 48 h; how it was run: as §4
[24] = system: Aspergillus niger; test: Antimicrobial activity against Aspergillus niger MTCC 1781 at MIC after 48 hrs by agar diffusion method; format: functional; how it was run: as §4
[25] = system: Staphylococcus aureus; test: Antimicrobial activity against Staphylococcus aureus MTCC 96 at MIC after 24 hrs by agar diffusion method; format: functional; how it was run: as §3
[26] = system: Aspergillus flavus; test: Antimicrobial activity against Aspergillus flavus MTCC 2501 at MIC after 48 hrs by agar diffusion method; format: functional; how it was run: as §4
[27] = system: Trichoderma viride; test: Antimicrobial activity against Trichoderma viride MTCC 167 at MIC after 48 hrs by agar diffusion method; format: functional; how it was run: as §4
[28] = system: Bacillus subtilis; test: Antimicrobial activity against Bacillus subtilis MTCC 1789 after 24 hrs; format: functional; details: MTCC 1789, 24 h; how it was run: as §3
[29] = system: Candida albicans; test: Antimicrobial activity against Candida albicans MTCC 227 after 48 hrs; format: functional; details: MTCC 227, 48 h; how it was run: as §4
[30] = system: Klebsiella pneumoniae; test: Antimicrobial activity against Klebsiella pneumoniae NCIM 2957 after 24 hrs; format: functional; details: NCIM 2957, 24 h; how it was run: as §3
[31] = system: Proteus vulgaris; test: Antimicrobial activity against Proteus vulgaris MTCC 1771 at MIC after 24 hrs by agar diffusion method; format: functional; how it was run: as §3
[32] = system: Escherichia coli; test: Antimicrobial activity against Escherichia coli MTCC 1650 after 24 hrs; format: functional; details: MTCC 1650, 24 h; how it was run: as §3
[33] = system: Pseudomonas aeruginosa; test: Antimicrobial activity against Pseudomonas aeruginosa MTCC 2488 after 24 hrs; format: functional; details: MTCC 2488, 24 h; how it was run: as §3
[34] = system: Penicillium chrysogenum; test: Antimicrobial activity against Penicillium chrysogenum MTCC 1996 at MIC after 48 hrs by agar diffusion method; format: functional; how it was run: as §4
[35] = system: Penicillium chrysogenum; test: Antimicrobial activity against Penicillium chrysogenum MTCC 1996 after 48 hrs; format: functional; details: MTCC 1996, 48 h; how it was run: as §4
[36] = system: Priestia megaterium; test: Antimicrobial activity against Bacillus megaterium MTCC 1684 at MIC after 24 hrs by agar diffusion method; format: functional; how it was run: as §3
[37] = system: Staphylococcus aureus; test: Antimicrobial activity against Staphylococcus aureus MTCC 96 after 24 hrs; format: functional; details: MTCC 96, 24 h; how it was run: as §3
[38] = system: Pseudomonas aeruginosa; test: Antimicrobial activity against Pseudomonas aeruginosa MTCC 2488 at MIC after 24 hrs by agar diffusion method; format: functional; how it was run: as §3

| Compound | MIC [13] [mg/L] | MIC [14] [mg/L] | inhibition zone (IZ) [15] [mm] | MIC [16] [mg/L] | MIC [17] [mg/L] | inhibition zone (IZ) [18] [mm] | inhibition zone (IZ) [19] | MIC [20] [mg/L] | inhibition zone (IZ) [21] | inhibition zone (IZ) [22] | MIC [23] [mg/L] | inhibition zone (IZ) [24] | inhibition zone (IZ) [25] [mm] | inhibition zone (IZ) [26] [mm] | inhibition zone (IZ) [27] [mm] | MIC [28] [mg/L] | MIC [29] [mg/L] | MIC [30] [mg/L] | inhibition zone (IZ) [31] | MIC [32] [mg/L] | other results |
| --- | --- | --- | --- | --- | --- | --- | --- | --- | --- | --- | --- | --- | --- | --- | --- | --- | --- | --- | --- | --- | --- |
| CN(C)[C@@H]1C(O)=C(C(N)=O)C(=O)[C@@]2(O)C(O)=C3C(=O)c4c(O)cccc4[C@@](C)(O)[C@H]3C[C@@H]12 [TETRACYCLINE] |  |  |  |  |  |  |  |  |  |  |  |  |  |  |  |  |  |  |  |  | inhibition zone (IZ) [1]: inactive; zone of inhibition at 10 µg/mL ([2]; MTCC 96, 24 h, read-out: IZ): 25 mm; zone of inhibition at 10 µg/mL ([3]; MTCC 1684, 24 h, read-out: IZ): 27 mm; inhibition zone (IZ) [4]: inactive; inhibition zone (IZ) [5]: inactive; zone of inhibition at 10 µg/mL ([6]; MTCC 2488, 24 h, read-out: IZ): 32 mm; inhibition zone (IZ) [7]: inactive; inhibition zone (IZ) [8]: inactive; zone of inhibition at 10 µg/mL ([9]; MTCC 86, 24 h, read-out: IZ): 15 mm; zone of inhibition at 10 µg/mL ([10]; MTCC 1789, 24 h, read-out: IZ): 20 mm; zone of inhibition at 10 µg/mL ([11]; MTCC 1771, 24 h, read-out: IZ): 20 mm; zone of inhibition at 10 µg/mL ([12]; NCIM 2957, 24 h, read-out: IZ): 17 mm |
| NYSTATIN |  |  |  |  |  |  |  |  |  |  |  |  |  |  |  |  |  |  |  |  | inhibition zone (IZ) [1]: 14 mm; inhibition zone (IZ) [2]: inactive; inhibition zone (IZ) [3]: inactive; inhibition zone (IZ) [4]: 18 mm; inhibition zone (IZ) [5]: 17 mm; inhibition zone (IZ) [6]: inactive; inhibition zone (IZ) [7]: 14 mm; inhibition zone (IZ) [8]: 17 mm; inhibition zone (IZ) [9]: inactive; inhibition zone (IZ) [10]: inactive; inhibition zone (IZ) [11]: inactive; inhibition zone (IZ) [12]: inactive |
| Nc1n[nH]c2nc3scc(-c4ccc([N+](=O)[O-])cc4)n3c(=O)c12 | 50 (≈ 152 µM) | 50 (≈ 152 µM) | 13 | 250 (≈ 761 µM) | 50 (≈ 152 µM) | 16 | 10 mm | 250 (≈ 761 µM) | inactive | 21 mm | 250 (≈ 761 µM) | inactive | 31 | 16 | 29 | 50 (≈ 152 µM) | 250 (≈ 761 µM) | 50 (≈ 152 µM) | inactive | 50 (≈ 152 µM) | MIC [33]: 50 mg/L (≈ 152 µM); inhibition zone (IZ) [34]: 32 mm; MIC [35]: 250 mg/L (≈ 761 µM); inhibition zone (IZ) [36]: inactive; MIC [37]: 50 mg/L (≈ 152 µM) |
| Nc1n[nH]c2nc3scc(-c4ccc(O)cc4)n3c(=O)c12 | 50 (≈ 167 µM) | 50 (≈ 167 µM) | 11 | 250 (≈ 835 µM) | 50 (≈ 167 µM) | 17 | inactive | 250 (≈ 835 µM) | 12 mm | inactive | 250 (≈ 835 µM) | 16 mm | 30 | 21 | 26 | 50 (≈ 167 µM) | 250 (≈ 835 µM) | 50 (≈ 167 µM) | 14 mm | 50 (≈ 167 µM) | inhibition zone (IZ) [38]: 25 mm; MIC [33]: 50 mg/L (≈ 167 µM); inhibition zone (IZ) [34]: 29 mm; MIC [35]: 250 mg/L (≈ 835 µM); inhibition zone (IZ) [36]: inactive; MIC [37]: 50 mg/L (≈ 167 µM) |
| Nc1n[nH]c2nc3scc(-c4cc(Cl)cc(Br)c4O)n3c(=O)c12 | 50 (≈ 121 µM) | 50 (≈ 121 µM) | 9 | 250 (≈ 606 µM) | 50 (≈ 121 µM) | 15 | 11 mm | 250 (≈ 606 µM) | inactive | 16 mm | 250 (≈ 606 µM) | inactive | 16 | 11 | 26 | 50 (≈ 121 µM) | 250 (≈ 606 µM) | 50 (≈ 121 µM) | inactive | 50 (≈ 121 µM) | MIC [33]: 50 mg/L (≈ 121 µM); inhibition zone (IZ) [34]: 28 mm; MIC [35]: 250 mg/L (≈ 606 µM); inhibition zone (IZ) [36]: inactive; MIC [37]: 50 mg/L (≈ 121 µM) |
